Results from ChEMBL document CHEMBL1155233, “Structure mechanism insights and the role of nitric oxide donation guide the development of oxadiazole-2-oxides as therapeutic agents against schistosomiasis” (J Med Chem, 2009).
Values after ≈ are worked out from the molar mass of the structure shown. Active and inactive are the calls of the source. The rule behind the calls is not given here.

Assays:
[1] = molecular target: T1, Glutathione reductase, mitochondrial (Homo sapiens, UniProt P00390); experiment: Inhibition of human recombinant GR after 15 mins in presence of NADPH
T1 sequence (P00390 whole entry): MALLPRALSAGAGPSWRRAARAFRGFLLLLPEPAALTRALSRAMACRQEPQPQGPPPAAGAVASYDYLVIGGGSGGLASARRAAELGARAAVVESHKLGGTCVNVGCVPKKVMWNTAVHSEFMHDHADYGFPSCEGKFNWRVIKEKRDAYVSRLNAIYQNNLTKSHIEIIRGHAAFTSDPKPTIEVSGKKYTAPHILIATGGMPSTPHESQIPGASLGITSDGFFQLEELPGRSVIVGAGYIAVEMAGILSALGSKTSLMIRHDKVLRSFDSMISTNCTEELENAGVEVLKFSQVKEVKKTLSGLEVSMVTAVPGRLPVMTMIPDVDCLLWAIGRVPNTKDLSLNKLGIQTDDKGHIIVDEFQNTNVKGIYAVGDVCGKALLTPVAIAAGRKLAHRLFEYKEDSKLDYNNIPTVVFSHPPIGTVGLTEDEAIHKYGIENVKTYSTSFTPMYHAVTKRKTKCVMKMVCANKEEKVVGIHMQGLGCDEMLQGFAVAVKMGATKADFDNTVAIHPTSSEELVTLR

[2] = test system: Schistosoma mansoni; experiment: Antischistosomal activity against Schistosoma mansoni assessed as induction of parasite mortality after 16 hrs; type: functional; parameters: concentration or dose not given beside the values
Method in brief: (§1)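 Cultured ex vivo worms were exposed to 10 μM compound. Worm effects were scored by visual examination at time points over a 72 h time-course.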

[3] = Induction of nitric oxide release at 10 uM in presence of cysteine; type: physicochemical
[4] = test system: Schistosoma mansoni; experiment: Antischistosomal activity against Schistosoma mansoni assessed as induction of parasite mortality after 24 hrs; type: functional; parameters: concentration or dose not given beside the values; method in brief: as §1
[5] = Induction of nitric oxide release at 10 uM in presence of Schistosoma mansoni recombinant TGR and NADPH; type: functional
[6] = molecular target: T2, Thioredoxin reductase 1, cytoplasmic (Rattus norvegicus, UniProt O89049); experiment: Inhibition of rat recombinant TrxR1 after 10 mins
T2 sequence (O89049 whole entry): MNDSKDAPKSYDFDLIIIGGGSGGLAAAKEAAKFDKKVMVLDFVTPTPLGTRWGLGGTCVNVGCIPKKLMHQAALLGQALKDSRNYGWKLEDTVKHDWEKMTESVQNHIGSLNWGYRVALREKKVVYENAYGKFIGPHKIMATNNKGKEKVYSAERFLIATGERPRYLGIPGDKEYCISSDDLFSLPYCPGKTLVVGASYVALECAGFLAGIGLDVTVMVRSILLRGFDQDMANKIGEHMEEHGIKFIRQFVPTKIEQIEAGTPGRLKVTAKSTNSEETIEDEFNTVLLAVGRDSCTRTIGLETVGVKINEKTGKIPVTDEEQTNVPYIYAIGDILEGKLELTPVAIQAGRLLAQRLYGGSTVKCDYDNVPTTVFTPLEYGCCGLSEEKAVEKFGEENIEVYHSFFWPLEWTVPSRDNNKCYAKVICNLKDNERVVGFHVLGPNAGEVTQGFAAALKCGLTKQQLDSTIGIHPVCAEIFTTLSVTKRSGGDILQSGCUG

[7] = test system: Schistosoma mansoni; experiment: Antischistosomal activity against Schistosoma mansoni assessed as parasite killing after 2 hrs; type: functional, organism-based; method in brief: as §1
[8] = test system: Schistosoma mansoni; experiment: Antischistosomal activity against Schistosoma mansoni assessed as induction of parasite mortality after 8 hrs; type: functional; parameters: concentration or dose not given beside the values; method in brief: as §1
[9] = test system: Schistosoma mansoni; experiment: Antischistosomal activity against Schistosoma mansoni assessed as induction of parasite mortality after 72 hrs; type: functional; parameters: concentration or dose not given beside the values; method in brief: as §1
[10] = test system: Schistosoma mansoni; experiment: Antischistosomal activity against Schistosoma mansoni assessed as induction of parasite mortality after 48 hrs; type: functional; parameters: concentration or dose not given beside the values; method in brief: as §1
[11] = test system: Schistosoma mansoni; experiment: Antischistosomal activity against Schistosoma mansoni assessed as induction of parasite sluggish movement after 4 hrs; type: functional, organism-based; method in brief: as §1
[12] = Induction of nitric oxide release at 10 uM in presence of Schistosoma mansoni recombinant TGR; type: functional
[13] = test system: Schistosoma mansoni; experiment: Antischistosomal activity against Schistosoma mansoni assessed as induction of parasite sluggish movement after 8 hrs; type: functional, organism-based; method in brief: as §1
[14] = test system: Schistosoma mansoni; experiment: Antischistosomal activity against Schistosoma mansoni assessed as parasite killing after 4 hrs; type: functional; method in brief: as §1
[15] = test system: Schistosoma mansoni; experiment: Antischistosomal activity against Schistosoma mansoni assessed as induction of parasite sluggish movement after 48 hrs; type: functional, organism-based; method in brief: as §1
[16] = Reactivity with cysteine at 0.1 mM in 0.1M phosphate buffer assessed as amount of compound unreacted by HPLC
[17] = test system: Schistosoma mansoni; experiment: Antischistosomal activity against Schistosoma mansoni assessed as induction of parasite curling after 4 hrs; type: functional, organism-based; method in brief: as §1
[18] = Solubility by quantitative nitrogen detection based method
[19] = molecular target: hERG (KCNH2) (Homo sapiens, UniProt Q12809); experiment: Inhibition of human ERG expressed in HEK293 cells at 10 uM by fast patch clamp method; conditions: HEK293 cells expressing human ERG
hERG (KCNH2), sequence (Q12809 whole entry): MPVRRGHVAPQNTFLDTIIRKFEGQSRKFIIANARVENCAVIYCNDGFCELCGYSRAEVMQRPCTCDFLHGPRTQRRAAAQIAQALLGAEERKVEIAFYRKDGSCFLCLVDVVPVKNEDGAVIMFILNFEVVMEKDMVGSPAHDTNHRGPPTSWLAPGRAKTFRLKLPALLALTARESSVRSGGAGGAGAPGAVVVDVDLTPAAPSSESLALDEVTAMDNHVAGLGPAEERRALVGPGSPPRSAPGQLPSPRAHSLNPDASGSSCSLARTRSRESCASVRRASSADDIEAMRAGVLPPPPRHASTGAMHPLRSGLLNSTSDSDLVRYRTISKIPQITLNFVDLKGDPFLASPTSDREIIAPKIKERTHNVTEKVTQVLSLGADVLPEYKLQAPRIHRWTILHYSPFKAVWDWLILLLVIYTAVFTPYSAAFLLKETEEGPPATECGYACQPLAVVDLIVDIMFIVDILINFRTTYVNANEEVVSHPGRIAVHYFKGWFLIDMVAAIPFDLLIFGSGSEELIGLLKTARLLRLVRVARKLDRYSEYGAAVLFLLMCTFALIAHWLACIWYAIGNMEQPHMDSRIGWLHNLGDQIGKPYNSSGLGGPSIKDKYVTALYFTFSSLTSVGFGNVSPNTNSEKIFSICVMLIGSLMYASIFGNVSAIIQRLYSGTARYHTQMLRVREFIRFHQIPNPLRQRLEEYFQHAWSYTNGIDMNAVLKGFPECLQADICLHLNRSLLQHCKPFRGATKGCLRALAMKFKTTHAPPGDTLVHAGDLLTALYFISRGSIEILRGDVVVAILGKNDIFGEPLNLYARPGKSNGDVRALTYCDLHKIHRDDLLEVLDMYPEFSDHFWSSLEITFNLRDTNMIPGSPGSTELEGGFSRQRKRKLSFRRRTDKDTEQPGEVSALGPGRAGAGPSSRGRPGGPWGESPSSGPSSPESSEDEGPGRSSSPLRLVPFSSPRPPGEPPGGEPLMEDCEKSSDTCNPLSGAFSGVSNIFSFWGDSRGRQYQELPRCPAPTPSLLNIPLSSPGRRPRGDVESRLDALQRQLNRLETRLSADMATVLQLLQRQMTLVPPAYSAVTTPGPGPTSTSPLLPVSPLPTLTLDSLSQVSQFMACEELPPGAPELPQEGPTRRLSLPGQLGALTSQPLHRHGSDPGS

[20] = Metabolic stability in human liver microsomes assessed as compound remaining over 60 mins in presence of NADPH; type: ADME, Microsome; conditions: read-out: Stability
[21] = test system: Caco-2; experiment: Apparent permeability from apical to basolateral side of human Caco-2 cells
[22] = Metabolic stability in human liver microsomes assessed as compound remaining over 60 mins in absence of NADPH; type: ADME, Microsome; conditions: read-out: Stability
[23] = Distribution coefficient, log D of the compound; conditions: octanol/water
[24] = test system: Caco-2; experiment: Apparent permeability from basolateral to apical side of human Caco-2 cells
[25] = molecular target: T3, Thioredoxin glutathione reductase (Schistosoma mansoni, UniProt Q962Y6); experiment: Inhibition of Schistosoma mansoni TGR
T3 sequence (Q962Y6 whole entry): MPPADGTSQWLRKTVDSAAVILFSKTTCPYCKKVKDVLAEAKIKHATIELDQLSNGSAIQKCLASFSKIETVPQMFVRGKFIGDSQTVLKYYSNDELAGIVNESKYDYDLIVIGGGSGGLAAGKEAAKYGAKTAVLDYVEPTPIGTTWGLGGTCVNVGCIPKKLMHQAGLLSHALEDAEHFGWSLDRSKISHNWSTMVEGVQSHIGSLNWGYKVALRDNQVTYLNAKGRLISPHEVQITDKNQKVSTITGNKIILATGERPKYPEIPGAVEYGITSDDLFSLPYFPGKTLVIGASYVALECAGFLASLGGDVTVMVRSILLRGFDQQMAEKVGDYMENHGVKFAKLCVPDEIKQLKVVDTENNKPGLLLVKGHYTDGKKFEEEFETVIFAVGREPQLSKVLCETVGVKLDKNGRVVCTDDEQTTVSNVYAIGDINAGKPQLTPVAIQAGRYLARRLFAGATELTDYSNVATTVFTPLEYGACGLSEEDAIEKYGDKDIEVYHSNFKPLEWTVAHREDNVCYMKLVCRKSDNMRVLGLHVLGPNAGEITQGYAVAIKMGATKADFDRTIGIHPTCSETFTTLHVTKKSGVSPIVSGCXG

[26] = test system: Schistosoma mansoni; experiment: Antischistosomal activity against Schistosoma mansoni assessed as induction of parasite sluggish movement after 24 hrs; type: functional, organism-based; method in brief: as §1
[27] = test system: Schistosoma mansoni; experiment: Antischistosomal activity against Schistosoma mansoni assessed as induction of parasite sluggish movement after 16 hrs; type: functional, organism-based; method in brief: as §1
[28] = test system: Schistosoma mansoni; experiment: Antischistosomal activity against Schistosoma mansoni assessed as induction of parasite curling after 8 hrs; type: functional, organism-based; method in brief: as §1

Row | Compound | IC50 [1] [µM] | Activity [2] | Activity [3] [%] | Activity [4] | Activity [5] [%] | IC50 [6] [µM] | Activity [7] | Activity [8] | Activity [9] [%] | Activity [10] [%] | Activity [12] [%] | Activity [14] | solubility [18] [µM] | inhibition at 10 µM [19] [%] | further results
1 | N#Cc1c(-c2cccc(Cl)c2)no[n+]1[O-] | 35.7 | 20% | 50 | 64% | 12 | < 12.5 | inactive | 15% | 100 | 80 | 1 |  |  |  | Activity [11]: Active
2 | N#Cc1c(-c2ccc(O)cc2)no[n+]1[O-] | > 50 | 15% |  | 40% |  | > 400 | inactive |  | 100 | 60 |  | inactive |  |  | Activity [13]: Active
3 | Cc1c(-c2ccccc2)no[n+]1[O-] | > 50 | inactive | 2 | inactive | < 1 | > 400 | inactive | inactive | 5 |  | < 1 | inactive |  |  | Activity [15]: Active; Activity [16]: inactive
4 | N#Cc1c(-c2cccc(-c3no[n+]([O-])c3C#N)c2)no[n+]1[O-] | > 50 | 60% |  | 100% |  | 150 | inactive | 45% |  | 100 |  |  | 5 (≈ 1.48 µg/mL) | 7.8 | Activity [17]: Active
5 | N#Cc1c(-c2cc(F)cc(-c3no[n+]([O-])c3C#N)c2)no[n+]1[O-] |  | 55% |  | 78% |  |  | inactive |  |  | 100 |  | inactive | 89.1 (≈ 28 µg/mL) | 29.4 | remaining at 1 h [20]: 20%; Papp [21]: 7.9 ×10⁻⁶ cm/s; Activity [16]: Active; remaining at 1 h [22]: 51%; logD [23]: 2.91; Papp [24]: 2.7 ×10⁻⁶ cm/s
6 | N#Cc1c(-c2ccccc2)no[n+]1[O-] [FUROXAN] |  |  |  |  | 15 |  | inactive |  |  |  | 1.5 |  |  |  | Activity [17]: Active; Activity [16]: Active
7 | N#Cc1c(-c2cccs2)no[n+]1[O-] |  | 25% | 20 | 25% | 2 |  | inactive |  | 100 | 100 | 1 | inactive | 240 (≈ 46.4 µg/mL) | 3.4 | remaining at 1 h [20]: 1%; remaining at 1 h [22]: 64%; IC50 [25]: 3.5 µM; Papp [24]: 9 ×10⁻⁶ cm/s
8 | O=Cc1c(-c2ccccc2)no[n+]1[O-] | 35.2 | inactive | 9 |  | 7 | < 12.5 | inactive | inactive | 5 | 3 | 1 | inactive |  |  | Activity [26]: Active
9 | N#Cc1c(-c2ccc(-c3ccccc3)cc2)no[n+]1[O-] |  |  |  | Active |  |  | inactive |  | 45 | 40 |  | inactive |  |  | Activity [27]: Active; Activity [13]: Active
10 | N#Cc1c(-c2ccc(F)c(Br)c2)no[n+]1[O-] | > 50 | Active | 69 | 5% | 19 | 250 | inactive |  | 100 | 75 | 2 | inactive |  |  | Activity [28]: Active
11 | N#Cc1c(-c2ccc(Br)cc2)no[n+]1[O-] | > 50 | 60% | 68 | 100% | 19 | 250 | inactive | 39% | 100 | 100 | 4 |  | 18.6 (≈ 4.95 µg/mL) | 5.5 | remaining at 1 h [20]: 10%; Papp [21]: 7.9 ×10⁻⁶ cm/s; remaining at 1 h [22]: 67%; logD [23]: 3.1; Papp [24]: 4.8 ×10⁻⁶ cm/s; Activity [11]: Active
